# Compounds with a hit are over-represented: about 4.5% of the library has one in this group of screens.
# OX1R antag-1 = OX1R (HCRTR1) antagonists, primary screen, fluorescence, CHO/OX1R cells, Fluo-8 calcium, orexin A; Orexin/Hypocretin receptor type 1 (Homo sapiens), O43613; Fluo-8 calcium fluorescence; inhibition, % at 5 µM; 0.43% of 330,000 active; AID 434989, 2010;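 active = inhibition above its plate's threshold, mean inhibition of all tested compounds on the plate plus 3 SD, cut at about 37% in these data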;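 also: 0% = orexin A challenge wells and 100% = SB-334867-A antagonist wells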
# GPR7 antagonist = GPR7 receptor antagonists, primary screen, cell-based, fluorescence, single concentration | Neuropeptides B/W receptor type 1 (Homo sapiens), P48145 | GPR7-expressing cells, fluorescence antagonist assay | inhibition, % at 4.4 µM | 1.1% of 290,000 active | AID 1861, 2009; in the data active = inhibition above about 16%, passing the limit was not always enough;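 also: cells stimulated with the agonist NPW; 0% = agonist with vehicle and 100% = vehicle without agonist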
# Target sequence (P48145 whole entry, looked up): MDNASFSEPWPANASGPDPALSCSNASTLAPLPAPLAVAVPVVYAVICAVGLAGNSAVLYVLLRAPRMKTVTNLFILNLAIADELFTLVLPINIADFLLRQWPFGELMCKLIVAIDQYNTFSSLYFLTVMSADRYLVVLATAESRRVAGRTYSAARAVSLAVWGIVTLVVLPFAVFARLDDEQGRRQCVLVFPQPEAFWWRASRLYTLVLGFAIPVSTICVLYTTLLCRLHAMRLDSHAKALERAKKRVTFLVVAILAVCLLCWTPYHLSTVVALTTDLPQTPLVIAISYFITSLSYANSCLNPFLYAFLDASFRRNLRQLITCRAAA
# OX1R antag-2 = antagonists of human orexin 1 receptor (OX1R) | OX1R-expressing cells, FRET antagonist read-out | Orexin/Hypocretin receptor type 1 (Homo sapiens), O43613 | AID 485270, 2010 | inhibition, % at 6.6 µM | 1.8% of 330,000 active; in the data active = inhibition mostly above about 38%, no sharp cut-off; inactive = mostly below about 40%;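 also: 0% = agonist challenge alone and 100% = reference antagonist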
# TAAR1 antag = human TAAR1 antagonists, primary screen, Fluo-8 calcium fluorescence, CHO RD-HGA16 cells. Trace amine-associated receptor 1 (Homo sapiens), Q96RJ0. antagonist. inhibition, % at 3 µM. 1.5% of 360,000 active. AID 624466, 2012;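 active = inhibition above a per-plate cutoff, the mean inhibition of test compounds on that plate plus 3 SD, cut at about 49% in these data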;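 also: 0% = DMSO plus EC80 beta-PEA response and 100% = DMSO alone without agonist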
# Target sequence (Q96RJ0 whole entry, looked up): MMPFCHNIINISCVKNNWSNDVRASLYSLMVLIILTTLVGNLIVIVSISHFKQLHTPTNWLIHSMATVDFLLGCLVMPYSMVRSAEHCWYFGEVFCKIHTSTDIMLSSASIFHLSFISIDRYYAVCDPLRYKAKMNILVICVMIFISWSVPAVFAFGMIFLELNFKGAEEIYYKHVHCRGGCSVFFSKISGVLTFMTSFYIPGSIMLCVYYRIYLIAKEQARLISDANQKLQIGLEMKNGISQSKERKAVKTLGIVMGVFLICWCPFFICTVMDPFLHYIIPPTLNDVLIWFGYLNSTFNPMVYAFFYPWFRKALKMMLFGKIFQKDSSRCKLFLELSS
#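 Material: CHO RD-HGA16 cells bearing hTAAR1; compound dosing: one-point dosing, 3 µM nominal final; schedule: dye loading 75 min at 37 °C, then 30 min room temperature; measured by: calcium fluorescence with Fluo-8; control set: vehicle and agonist controls; replication: n of 1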
# CHO parental Ca = ATP-evoked calcium signal inhibitors, parental CHO, primary screen, counter-screen for OX1R antagonist project, cell-based, fluorescence, Fluo-8 calcium dye; AID 463079, 2010; inhibition, % at 5.6 µM; parental CHO-K1, ATP-induced calcium, Fluo-8 fluorescence; 0.63% of 330,000 active;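 active = inhibition above that plate's mean sample inhibition plus 3 SD, cut at about 26% in these data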;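 also: 0% = ATP-challenged DMSO wells and 100% = DMSO wells without ATP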
#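 Material: parental CHO cells / Compound: single nominal dose of 5.6 µM per compound / Signal: Fluo-8 fluorescence / Replicates: singlicate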
# TAAR1 ag = human TAAR1 agonists, primary screen, Fluo-8 calcium fluorescence, CHO RD-HGA16 cells; Trace amine-associated receptor 1 (Homo sapiens), Q96RJ0; vehicle wells 0%, saturating PEA agonist 100%; activation, % at 3 µM; 0.99% of 360,000 active; AID 624467, 2012;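 active = activation above the mean activation of all test compounds in the run plus 3 SD, cut at about 38% in these data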
#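 Test system: RD-HGA16 (CHO) cells co-expressing Gα16 and hTAAR1 / Benchmarks: DMSO vehicle as 0%, PEA at EC100 as 100% / Repeats: no replicates (n 1) / Measure: % activation from peak over basal fluorescence ratio, DMSO-to-PEA scaled / Timing: 17-24 h plating, Fluo-8 75 min 37 °C, 30 min RT / Technique: kinetic Fluo-8 calcium fluorescence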
# GPR7 antag cf = GPR7 receptor antagonists, confirmation, cell-based, fluorescence, single concentration | shares compounds with GPR7 antagonist | GPR7-expressing cells, calcium fluorescence antagonist mode | inhibition, % at 4.4 µM | 52% of 2,400 active | AID 1952, 2009; in the data active = inhibition above about 24%;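 also: stimulated with the GPR7 agonist NPW; 0% = agonist plus vehicle and 100% = vehicle alone without agonist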
# MCHR1 antag = MCHR1 antagonists in cells, counter-screen for GPR7 antagonist project, cell-based, fluorescence, human | MCHR1-expressing cells, fluorescence antagonist assay | AID 2148, 2009 | 62% of 2,400 active | inhibition, % at 4.4 µM | shares compounds with GPR7 antagonist; in the data active = inhibition above about 22%;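 also: 0% = vehicle with agonist and 100% = vehicle without agonist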
# An asterisk follows results filed as active; . = no result shown.
SMILES,OX1R antag-1,GPR7 antagonist,OX1R antag-2,TAAR1 antag,CHO parental Ca,TAAR1 ag,GPR7 antag cf,MCHR1 antag
C[C@]12CCC3[C@@H](CCC4=CC(=O)CC[C@@]43C=O)C1CCC2=O (some centres not stated),13.1,28.5*,-5.9,-7.4,1.0,0.0,-8.8,6.6
COCCOC(=O)c1c(N)n(Cc2ccc(OC)cc2)c2nc3ccccc3nc12,7.3,29.5*,59.0,-0.5,-24.7,15.9,20.9,19.2
CC(C)(C)C(=O)N1Cc2cc(N3CCCCC3)ccc2-n2nncc2C1,.,.,.,-11.8,.,0.2,.,.
COc1ccc(CC2C(=O)NC(C)C(=O)N(C)C3C(=O)N(C)C(Cc4ccc(O)c(c4)Oc4ccc(cc4)C3O)C(=O)NC(C)C(=O)NC(C)C(=O)N2C)cc1 (configuration not stated),.,.,.,-9.5,.,1.3,.,.
Cc1nc2cc(C(F)(F)F)ccc2n1C1CCN(Cc2nnnn2Cc2cccs2)CC1,43.4*,32.2*,-1.0,30.6,61.3*,28.1,46.5*,38.2*
c1cc2n(c1)-c1c(ccc3c1OCO3)CNC2c1ccc2c(c1)OCO2 (configuration not stated),-4.7,24.6*,17.1,2.0,-14.5,7.7,49.1*,29.6*
CC(C)c1ccc(NC(=O)N2C[C@H]3C[C@@H](C2)c2cccc(=O)n2C3)cc1,-4.8,0.5,10.7,-0.3,-4.5,0.4,.,.
CCCOc1ccc(N2C(=O)CC(N3CC=C(c4ccccc4)CC3)C2=O)cc1 (configuration not stated),-26.7,-11.7,19.9,6.5,-20.4,2.6,.,.
CCOc1ccc(Cl)cc1CNCCc1ccc(F)cc1,-34.9,32.6*,8.8,-6.2,-28.2,15.3,30.0*,28.8*
COc1ccc(-[n+]2c(-c3ccccc3)cc(-c3ccc(C)cc3)cc2-c2ccccc2)cc1,18.4,72.4*,26.7,10.9,44.7*,6.5,69.5*,65.2*
COC(=O)C1=C(c2cccc(OCc3ccccc3)c2)C[C@@H]2CC[C@H]1N2C(=O)NCc1ccccc1,-21.9,.,7.3,14.9,-33.5,3.1,.,.
COC(=O)C1=C(c2ccc(F)cc2OCc2ccccc2)C[C@@H]2CC[C@H]1N2C(=O)NCc1ccc(F)cc1,-3.2,.,13.0,42.4,-24.1,8.8,.,.
COc1ccc(/C=N\N=C(N)N)cc1,-3.2,-19.1,34.1,4.7,-7.2,21.2,.,.
COC(=O)C(O)(c1ccc(N(C)C(=O)c2ccc(Cl)c(Cl)c2)cc1)C(F)(F)F (configuration not stated),-4.3,33.0*,20.2,16.1,-14.2,4.7,29.8*,-3.0
CN1CC=C(/C=C/c2ccc(-c3ccccc3)cc2)CC1,20.4,50.6*,-0.8,.,22.2,.,63.0*,50.8*
OC(c1cccc(Cl)c1)(c1cccc(Cl)c1)C1CN2CCC1CC2 (configuration not stated),-19.0,33.6*,3.9,29.6,-0.8,11.9,43.6*,50.6*
COc1ccc(C2NCc3ccc4c(c3-n3cccc32)OCO4)cc1O (configuration not stated),1.0,49.6*,17.4,.,-4.3,.,53.2*,37.0*
Cc1ccc(-c2cc(-c3ccccc3)cc(-c3ccccc3)[n+]2-c2ccc(C(=O)O)cc2)cc1,-5.9,.,27.2,12.8,-2.1,5.7,.,.
CCOC(=O)[C@]12Cc3cc(OC)ccc3[C@H]1N(CC(=O)OC)C(=O)c1cc(OC)ccc12,.,.,.,29.0,.,-1.0,.,.
COc1ccccc1-n1c(O)c(/C=C2\C=Nc3ccccc32)c(=O)[nH]c1=O,-8.4,29.3*,22.1,-7.4,-1.3,7.5,39.1*,53.0*
C/C(=N\N=C(N)N)c1ccccc1,-26.3,-12.5,21.2,-15.8,-5.3,16.7,.,.
O=C(COc1ccc(Cl)cc1)N1CCN(Cc2ccc([N+](=O)[O-])cc2)CC1,-21.4,30.0*,18.5,19.6,-15.9,2.7,27.8*,46.5*
O=C1CC(N2CC=C(c3ccccc3)CC2)C(=O)N1c1ccc(F)cc1 (configuration not stated),-22.8,24.4*,5.2,-5.4,-8.7,2.6,4.7,7.6
CN1/C(=C\C=C\C2=[N+](C)c3ccc4ccccc4c3C2(C)C)C(C)(C)c2ccccc21,103.0*,87.5*,-3.7,.,97.5*,.,101.6*,104.2*
CCOc1cc2c(cc1OCC)-n1cccc1C(c1ccc(C(C)C)cc1)NC2 (configuration not stated),8.4,36.4*,15.6,-7.9,56.5*,25.4,33.7*,62.0*
SMILES,OX1R antag-1,GPR7 antagonist,OX1R antag-2,TAAR1 antag,CHO parental Ca,TAAR1 ag,GPR7 antag cf,MCHR1 antag
COc1ccc(OCC(=O)N2CCN(Cc3nc4cc([N+](=O)[O-])ccc4n3C)CC2)cc1,-16.4,-10.7,14.7,-3.7,-6.2,5.6,.,.
Cc1c(CCN)ccc2c1[nH]c1ccccc12,0.7,37.0*,-5.0,-12.1,16.6,26.1,36.6*,27.2*
Fc1cccc(-c2ccc3c(c2)CN(c2cccc(Cl)c2)Cc2cnnn2-3)c1,.,.,.,0.2,.,0.3,.,.
Cc1nonc1-c1nc(-c2nonc2N)n[nH]1,-23.5,32.0*,12.4,-5.4,10.7,2.0,13.0,3.6
C=CCn1c(O)c(C=NCCN2CCOCC2)c(=O)[nH]c1=S,6.0,7.2,2.9,-18.4,6.2,3.2,.,.
CC(C)COC(=O)N1Cc2ccccc2-n2nncc2C1,.,.,.,-16.9,.,0.5,.,.
CC(=O)Nc1nnc(CCN(CCc2nnc(NC(C)=O)s2)[N+](=O)[O-])s1,1.9,31.8*,3.4,10.4,7.9,4.0,-8.2,-5.2
CCCCC1(CC)COP(=O)(OCC(Cl)(Cl)Cl)OC1 (configuration not stated),.,.,.,-1.1,.,-1.0,.,.
COC(=O)CCCNC(=O)CN1CC(c2ccccc2)CC1=O (configuration not stated),-10.2,-5.8,12.1,7.3,-11.5,6.0,.,.
O=C(N=Nc1c(O)[nH]c(=O)[nH]c1=O)C1COc2cc3ccccc3cc2O1 (configuration not stated),0.1,-2.0,17.9,4.0,-1.6,2.4,.,.

# Bioassay records as filed in PubChem BioAssay.
